According to ChEMBL document CHEMBL1143382, “Discovery of chiral cyclopropyl dihydro-alkylthio-benzyl-oxopyrimidine (S-DABO) derivatives as potent HIV-1 reverse transcriptase inhibitors with high activity against clinically relevant mutants” (J Med Chem, 2009):

Assays:
[1] = tested on: Human immunodeficiency virus 1; test: Antiviral activity against HIV1 reverse transcriptase Y181C mutant infected in human MT4 cells after 5 days by MTT assay; format: functional, organism-based; conditions: Human immunodeficiency virus 1, MT4, 120 h
Procedure, shortened: (§1)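 MT-4 lymphoid cells infected with the HIV-1 strain carrying the indicated RT mutation in the presence of varying compound concentrations. Viable cells counted by tetrazolium (MTT) colorimetric read-out at day 5 post-infection. […] Mock-infected cells were used for cytotoxicity. Values are means of at least two experiments.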

[2] = tested on: Human immunodeficiency virus 1; test: Antiviral activity against HIV1 reverse transcriptase Y188L mutant infected in human MT4 cells after 5 days by MTT assay; format: functional, organism-based; conditions: Human immunodeficiency virus 1, MT4, 120 h; procedure, shortened: as §1
[3] = Cytotoxicity against human MT4 cells by MTT assay; format: cell-based
[4] = tested on: Human immunodeficiency virus 1; test: Antiviral activity against wild type HIV1 NL4-3 infected in human MT4 cells after 5 days by MTT assay; format: functional, organism-based; conditions: Human immunodeficiency virus 1, NL4-3, MT4, 120 h
[5] = tested on: Human immunodeficiency virus 1; test: Antiviral activity against HIV1 reverse transcriptase K103N mutant infected in human MT4 cells after 5 days by MTT assay; format: functional, organism-based; conditions: Human immunodeficiency virus 1, MT4, 120 h; procedure, shortened: as §1
[6] = target: Human immunodeficiency virus type 1 reverse transcriptase (Human immunodeficiency virus 1) (UniProt Q72547)
[7] = tested on: Human immunodeficiency virus type 1 reverse transcriptase (Human immunodeficiency virus 1), Q72547 [K103N]
[8] = tested on: Human immunodeficiency virus type 1 reverse transcriptase (Human immunodeficiency virus 1), Q72547 [Y181I]
[9] = target: Human immunodeficiency virus type 1 reverse transcriptase (Human immunodeficiency virus 1) (UniProt Q72547); test: Binding affinity to HIV1 reverse transcriptase treated for 3 mins by surface plasmon resonance
[10] = target: T1, Human immunodeficiency virus type 1 reverse transcriptase (Human immunodeficiency virus 1, UniProt Q72547); test: Inhibition of wild type HIV1 free reverse transcriptase
[11] = target: T1, Human immunodeficiency virus type 1 reverse transcriptase; test: Inhibition of wild type HIV1 reverse transcriptase-DNA binary complex
[12] = target: T1, Human immunodeficiency virus type 1 reverse transcriptase; test: Inhibition of wild type HIV1 reverse transcriptase-DNA-dNTP ternary complex
[13] = target: T2, Human immunodeficiency virus type 1 reverse transcriptase (Human immunodeficiency virus 1, UniProt Q72547, K103N); test: Inhibition of HIV1 recombinant free reverse transcriptase K103N mutant expressed in Escherichia coli BL21
[14] = target: T2, Human immunodeficiency virus type 1 reverse transcriptase; test: Inhibition of HIV1 recombinant reverse transcriptase K103N mutant-DNA binary complex expressed in Escherichia coli BL21
[15] = target: T2, Human immunodeficiency virus type 1 reverse transcriptase; test: Inhibition of HIV1 recombinant reverse transcriptase K103N mutant-DNA-dNTP ternary complex expressed in Escherichia coli BL21

Row | Ka [9] | SMILES | EC50 [1] | EC50 [2] | CC50 [3] | EC50 [4] | EC50 [5] | ID50 [6] | ID50 [7] | ID50 [8] | Ki [10] | Ki [11] | Ki [12] | Ki [13] | Ki [14] | Ki [15]
1 | – | O=C1Nc2ccc(Cl)cc2[C@@](C#CC2CC2)(C(F)(F)F)O1 [EFAVIRENZ] | 8 nM | 3 nM | > 320 nM | – | – | – | – | – | – | – | – | – | – | –
2 | – | COc1ccc([C@@H]2C[C@H]2CSc2nc([C@@H](C)c3c(F)cccc3F)c(C)c(=O)[nH]2)cc1 | 520 nM | 190 nM | 47200 nM | 4.9 nM | 2550 nM | 300 nM | 600 nM | 6000 nM | – | – | – | – | – | –
3 | – | COc1ccc(C2CC2CSc2nc(C(C)c3c(F)cccc3F)c(C)c(=O)[nH]2)cc1 (racemic) | 160 nM | 45 nM | 37300 nM | 0.6 nM | 520 nM | 40 nM | 3000 nM | 6000 nM | – | – | – | – | – | –
4 | – | Cc1ccnc2c1NC(=O)c1cccnc1N2C1CC1 [NEVIRAPINE] | > 7500 nM | > 7500 nM | > 7500 nM | – | – | – | – | – | – | – | – | – | – | –
5 | 0.8 ×10⁴ /M/s | Cc1cc(C#N)cc(C)c1Oc1nc(Nc2ccc(C#N)cc2)nc(N)c1Br | – | – | – | – | – | – | – | – | – | – | – | – | – | –
6 | – | Cc1c([C@H](C)c2c(F)cccc2F)nc(SC/C=C/c2ccccc2)[nH]c1=O | – | – | – | – | – | 10 nM | 470 nM | 2990 nM | – | – | – | – | – | –
7 | – | COc1ccc([C@H]2C[C@@H]2CSc2nc([C@@H](C)c3c(F)cccc3F)c(C)c(=O)[nH]2)cc1 | 7240 nM | 1080 nM | > 56200 nM | 90 nM | 5510 nM | 120 nM | 830 nM | 2300 nM | – | – | – | – | – | –
8 | 1 ×10⁴ /M/s | COc1ccc(/C=C/CSc2nc(C(C)c3c(F)cccc3F)c(C)c(=O)[nH]2)cc1 (racemic) | – | – | – | – | – | – | – | – | – | – | – | – | – | –
9 | – | COc1ccc(/C=C/CSc2nc([C@@H](C)c3c(F)cccc3F)c(C)c(=O)[nH]2)cc1 | – | – | – | – | – | 600 nM | 7010 nM | 27800 nM | – | – | – | – | – | –
10 | – | COc1ccc([C@H]2C[C@@H]2CSc2nc([C@H](C)c3c(F)cccc3F)c(C)c(=O)[nH]2)cc1 | 2700 nM | 700 nM | > 56200 nM | 10 nM | 3710 nM | 40 nM | 400 nM | 900 nM | 40 nM | 30 nM | 40 nM | 600 nM | 400 nM | 300 nM

Row | SMILES | Ka [9] | EC50 [1] | EC50 [2] | CC50 [3] | EC50 [4] | EC50 [5] | ID50 [6] | ID50 [7] | ID50 [8] | Ki [10] | Ki [11] | Ki [12] | Ki [13] | Ki [14] | Ki [15]
11 | COc1ccc([C@@H]2C[C@H]2CSc2nc([C@H](C)c3c(F)cccc3F)c(C)c(=O)[nH]2)cc1 | 1 ×10⁴ /M/s | 13 nM | 1.5 nM | 14600 nM | 0.07 nM | 36 nM | 20 nM | 40 nM | 800 nM | 10 nM | 8 nM | 9 nM | 65 nM | 40 nM | 30 nM
